Measurements published in ChEMBL document CHEMBL1129238, “Structure--activity relationships of 1-(2-Deoxy-2-fluoro-beta-L-arabinofuranosyl)pyrimidine nucleosides as anti-hepatitis B virus agents” (J Med Chem, 1996).
pEC50, pIC50: −log10 of the molar value.

What was measured:
Homo sapiens [1] = species on record: Homo sapiens; experiment: Anti hepatitis-B virus activity was evaluated in 2.2.15 cells.; type: functional, cell-based; conditions: HepG2 2.2.15
Summary of the method: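 HBV-producing 2.2.15 cells; EC50 reported; compounds examined at concentrations up to 10 μM.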

Homo sapiens [2] = species on record: Homo sapiens; experiment: The growth inhibition activity for the compound was evaluated in 2.2.15 cells.; type: functional, cell-based; conditions: HepG2 2.2.15
Summary of the method: (§1)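 Cytotoxicity (growth inhibition, IC50) measured in 2.2.15 cells and in CEM cells, with compounds tested at concentrations up to 200 μM.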

CCRF-CEM = experiment: The growth inhibition activity for the compound was evaluated in CEM cells.; type: functional, cell-based; conditions: Homo sapiens; summary of the method: as §1
Homo sapiens [3] = species on record: Homo sapiens; experiment: Selectivity index was determined from the ratio of IC50 to the EC50 values evaluated in 2.2.15 cells.; type: functional, HepG2 2.2.15
Summary of the method: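 Selectivity computed as the ratio of the growth-inhibition IC50 to the anti-HBV EC50, both from 2.2.15 cells. Compounds were tested up to 200 μM for toxicity and up to 10 μM for antiviral activity.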

Structure (SMILES)	pEC50 (Homo sapiens [1])	pIC50 (CCRF-CEM)	pIC50 (Homo sapiens [2])	Selectivity (Homo sapiens [3])
O=c1[nH]c(=O)n([C@@H]2O[C@H](CO)[C@@H](O)[C@@H]2F)cc1C(F)(F)F	< 5.00	–	< 3.70	–
O=c1[nH]c(=O)n([C@@H]2O[C@H](CO)[C@@H](O)[C@H]2F)cc1I	< 5.00	–	< 3.70	–
O=c1[nH]c(=O)n([C@H]2O[C@@H](CO)[C@H](O)[C@@H]2F)cc1/C=C/Br	< 5.00	< 4.00	< 3.70	–
Nc1nc(=O)n([C@H]2O[C@@H](CO)[C@H](O)[C@H]2F)cc1F	< 5.00	–	< 3.70	–
Nc1nc(=O)n([C@H]2O[C@@H](CO)[C@H](O)[C@H]2F)cc1Cl	< 5.00	–	< 3.70	–
O=c1[nH]c(=O)n([C@H]2O[C@@H](CO)[C@H](O)[C@H]2F)cc1F	< 5.00	–	< 3.70	–
O=c1[nH]c(=O)n([C@H]2O[C@@H](CO)[C@H](O)[C@H]2F)cc1Cl	< 5.00	–	< 3.70	–
Nc1nc(=O)n([C@H]2O[C@@H](CO)[C@H](O)[C@H]2F)cc1Br	< 5.00	–	< 3.70	–
Cc1cn([C@@H]2O[C@H](CO)[C@@H](O)[C@@H]2F)c(=O)[nH]c1=O [5-METHYL-2'-FLUOROARAURACIL]	7.00	< 3.70	< 3.70	>2000

Second part, led by results:

pEC50 (Homo sapiens [1])	pIC50 (CCRF-CEM)	Structure (SMILES)	pIC50 (Homo sapiens [2])	Selectivity (Homo sapiens [3])
< 5.00	–	CCc1cn([C@H]2O[C@@H](CO)[C@H](O)[C@@H]2F)c(=O)[nH]c1=O	< 3.70	–
< 5.00	–	C#Cc1cn([C@H]2O[C@@H](CO)[C@H](O)[C@H]2F)c(=O)[nH]c1=O	< 3.70	–
< 5.00	–	O=c1[nH]c(=O)n([C@H]2O[C@@H](CO)[C@H](O)[C@H]2F)cc1Br	< 3.70	–
5.85	< 4.00	Nc1ccn([C@@H]2O[C@H](CO)[C@@H](O)[C@@H]2F)c(=O)n1	< 3.70	>140
5.30	–	Nc1nc(=O)n([C@@H]2O[C@H](CO)[C@@H](O)[C@@H]2F)cc1I [FIACITABINE]	< 3.70	>40
